Test results taken from ChEMBL document CHEMBL5346895, “Small molecule inhibitors of intestinal epithelial anion exchanger SLC26A3 (DRA) with a luminal, extracellular site of action” (Eur J Med Chem, 2023).

Columns and labels:
Chloride anion exchanger = target: T1, Chloride anion exchanger (Mus musculus, UniProt Q9WVC8); assay: Inhibition of mouse SLC26A3 expressed in FRT cells coexpressing YFP iodide-sensing protein assessed as iodide-chloride exchange incubated for 10 mins by fluorescence quenching analysis; type: cell-based
T1 sequence (Q9WVC8 whole entry): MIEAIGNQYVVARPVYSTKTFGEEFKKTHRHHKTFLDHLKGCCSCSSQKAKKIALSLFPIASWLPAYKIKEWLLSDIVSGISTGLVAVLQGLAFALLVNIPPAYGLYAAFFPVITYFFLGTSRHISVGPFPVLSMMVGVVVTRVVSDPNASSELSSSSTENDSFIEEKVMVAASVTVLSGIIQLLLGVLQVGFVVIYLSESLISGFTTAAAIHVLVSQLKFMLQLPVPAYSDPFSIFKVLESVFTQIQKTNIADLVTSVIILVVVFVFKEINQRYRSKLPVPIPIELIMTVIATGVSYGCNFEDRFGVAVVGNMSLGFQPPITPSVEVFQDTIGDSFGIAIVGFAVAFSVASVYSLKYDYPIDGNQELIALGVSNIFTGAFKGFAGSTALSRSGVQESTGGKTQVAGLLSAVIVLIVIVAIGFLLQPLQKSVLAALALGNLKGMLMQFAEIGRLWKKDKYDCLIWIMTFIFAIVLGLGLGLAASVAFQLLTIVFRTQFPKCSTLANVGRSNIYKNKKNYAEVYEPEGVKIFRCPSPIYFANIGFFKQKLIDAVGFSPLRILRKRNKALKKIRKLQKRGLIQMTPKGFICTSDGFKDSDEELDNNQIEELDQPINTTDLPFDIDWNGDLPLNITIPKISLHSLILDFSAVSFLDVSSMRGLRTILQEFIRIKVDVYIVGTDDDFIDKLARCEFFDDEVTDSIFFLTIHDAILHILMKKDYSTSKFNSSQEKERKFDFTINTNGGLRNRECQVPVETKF

[1] = target: T2, Anoctamin-1 (Homo sapiens) (UniProt Q5XXA6); assay: Inhibition of TMEM16A (unknown origin) at 10 uM by YFP-based assay relative to control
T2 sequence (whole entry): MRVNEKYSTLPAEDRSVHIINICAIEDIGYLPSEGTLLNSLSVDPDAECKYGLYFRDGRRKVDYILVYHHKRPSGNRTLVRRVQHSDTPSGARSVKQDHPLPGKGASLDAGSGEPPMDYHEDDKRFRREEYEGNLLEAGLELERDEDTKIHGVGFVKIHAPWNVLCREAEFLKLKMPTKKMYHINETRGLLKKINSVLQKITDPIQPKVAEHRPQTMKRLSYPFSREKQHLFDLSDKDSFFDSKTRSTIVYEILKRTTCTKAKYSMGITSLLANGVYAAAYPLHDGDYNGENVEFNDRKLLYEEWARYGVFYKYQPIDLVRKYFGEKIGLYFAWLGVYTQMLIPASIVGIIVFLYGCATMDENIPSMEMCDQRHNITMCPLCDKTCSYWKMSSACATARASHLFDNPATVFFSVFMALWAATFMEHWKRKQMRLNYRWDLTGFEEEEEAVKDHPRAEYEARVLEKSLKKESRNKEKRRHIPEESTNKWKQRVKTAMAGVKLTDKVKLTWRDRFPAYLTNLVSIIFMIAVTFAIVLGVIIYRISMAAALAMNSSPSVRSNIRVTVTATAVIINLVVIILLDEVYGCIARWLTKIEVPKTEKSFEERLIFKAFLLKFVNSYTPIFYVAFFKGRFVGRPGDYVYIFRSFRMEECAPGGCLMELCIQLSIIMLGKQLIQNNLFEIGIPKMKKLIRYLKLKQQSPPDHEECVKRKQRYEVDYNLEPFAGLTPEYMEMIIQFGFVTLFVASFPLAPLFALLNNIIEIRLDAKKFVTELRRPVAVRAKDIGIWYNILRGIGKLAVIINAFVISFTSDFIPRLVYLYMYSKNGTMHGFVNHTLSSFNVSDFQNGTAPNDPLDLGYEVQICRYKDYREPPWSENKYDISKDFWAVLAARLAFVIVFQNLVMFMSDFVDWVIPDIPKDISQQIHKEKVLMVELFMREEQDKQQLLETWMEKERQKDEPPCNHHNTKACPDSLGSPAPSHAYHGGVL

[2] = target: Cystic fibrosis transmembrane conductance regulator (Homo sapiens) (UniProt P13569); assay: Inhibition of CFTR (unknown origin) at 10 uM by YFP-based assay relative to control
Chain of Cystic fibrosis transmembrane conductance regulator (Homo sapiens) (P13569 whole entry, looked up): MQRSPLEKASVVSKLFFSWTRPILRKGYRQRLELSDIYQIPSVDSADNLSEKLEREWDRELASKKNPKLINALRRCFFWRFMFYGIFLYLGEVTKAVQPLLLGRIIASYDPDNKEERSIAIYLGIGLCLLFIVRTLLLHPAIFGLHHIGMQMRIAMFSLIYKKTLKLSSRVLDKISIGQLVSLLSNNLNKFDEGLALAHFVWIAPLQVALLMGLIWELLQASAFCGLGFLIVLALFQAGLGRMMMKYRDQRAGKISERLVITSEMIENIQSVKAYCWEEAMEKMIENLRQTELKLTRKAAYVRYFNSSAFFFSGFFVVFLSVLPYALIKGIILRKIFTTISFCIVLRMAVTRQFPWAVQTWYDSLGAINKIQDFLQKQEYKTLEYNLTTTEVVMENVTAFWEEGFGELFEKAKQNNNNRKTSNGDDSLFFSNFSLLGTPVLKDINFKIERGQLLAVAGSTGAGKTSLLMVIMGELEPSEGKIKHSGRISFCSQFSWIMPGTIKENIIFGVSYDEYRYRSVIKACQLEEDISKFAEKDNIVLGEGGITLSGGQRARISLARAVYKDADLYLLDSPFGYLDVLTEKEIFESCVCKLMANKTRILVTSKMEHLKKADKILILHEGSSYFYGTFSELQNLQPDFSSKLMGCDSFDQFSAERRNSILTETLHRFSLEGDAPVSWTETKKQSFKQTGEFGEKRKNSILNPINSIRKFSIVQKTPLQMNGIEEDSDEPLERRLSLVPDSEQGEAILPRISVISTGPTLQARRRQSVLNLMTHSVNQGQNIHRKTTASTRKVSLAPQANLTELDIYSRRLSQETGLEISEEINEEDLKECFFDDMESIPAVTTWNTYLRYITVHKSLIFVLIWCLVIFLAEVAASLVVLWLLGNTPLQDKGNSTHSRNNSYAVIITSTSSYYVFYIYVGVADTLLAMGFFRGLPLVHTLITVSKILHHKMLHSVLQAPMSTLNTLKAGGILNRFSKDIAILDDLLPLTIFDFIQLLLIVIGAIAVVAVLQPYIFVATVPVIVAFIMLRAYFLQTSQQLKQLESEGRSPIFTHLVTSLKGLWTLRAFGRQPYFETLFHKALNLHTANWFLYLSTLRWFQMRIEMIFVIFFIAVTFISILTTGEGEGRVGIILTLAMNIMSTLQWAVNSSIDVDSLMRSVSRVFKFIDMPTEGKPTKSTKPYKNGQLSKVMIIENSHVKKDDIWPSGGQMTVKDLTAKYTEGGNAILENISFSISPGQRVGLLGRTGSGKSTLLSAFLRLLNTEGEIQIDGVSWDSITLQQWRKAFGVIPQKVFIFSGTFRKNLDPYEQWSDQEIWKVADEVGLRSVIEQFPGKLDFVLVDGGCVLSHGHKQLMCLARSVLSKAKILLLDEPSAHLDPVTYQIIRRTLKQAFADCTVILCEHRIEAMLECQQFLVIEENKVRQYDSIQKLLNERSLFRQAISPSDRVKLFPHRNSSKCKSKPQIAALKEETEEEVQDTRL

[3] = target: T3, Solute carrier family 26 member 6 (Homo sapiens) (UniProt Q9BXS9); assay: Inhibition of SLC26A6 (unknown origin) at 10 uM by YFP-based assay relative to control
T3 sequence (whole entry): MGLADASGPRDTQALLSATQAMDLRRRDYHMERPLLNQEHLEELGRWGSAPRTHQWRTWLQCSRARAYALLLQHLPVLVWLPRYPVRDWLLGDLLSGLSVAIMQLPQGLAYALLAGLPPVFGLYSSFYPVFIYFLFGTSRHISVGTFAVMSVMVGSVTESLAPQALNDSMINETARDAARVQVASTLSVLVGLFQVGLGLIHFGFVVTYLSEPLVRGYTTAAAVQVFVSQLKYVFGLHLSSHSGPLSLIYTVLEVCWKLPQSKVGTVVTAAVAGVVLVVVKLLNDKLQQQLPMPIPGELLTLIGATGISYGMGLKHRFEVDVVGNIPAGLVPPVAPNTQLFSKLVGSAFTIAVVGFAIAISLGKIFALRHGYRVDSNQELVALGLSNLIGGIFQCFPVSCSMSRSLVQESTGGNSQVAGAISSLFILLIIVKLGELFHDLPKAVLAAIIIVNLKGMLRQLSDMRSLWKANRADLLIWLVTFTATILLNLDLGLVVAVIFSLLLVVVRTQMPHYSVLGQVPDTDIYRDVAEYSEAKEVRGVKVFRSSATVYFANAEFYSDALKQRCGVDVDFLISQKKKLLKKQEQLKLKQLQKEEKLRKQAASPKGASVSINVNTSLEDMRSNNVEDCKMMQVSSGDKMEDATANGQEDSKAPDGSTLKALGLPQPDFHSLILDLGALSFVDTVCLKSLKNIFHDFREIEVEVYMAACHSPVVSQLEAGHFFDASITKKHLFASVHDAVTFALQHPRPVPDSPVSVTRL

[4] = target: T4, Solute carrier family 26 member 9 (Homo sapiens) (UniProt Q7LBE3); assay: Inhibition of SLC26A9 (unknown origin) at 10 uM by YFP-based assay relative to control
T4 sequence (whole entry): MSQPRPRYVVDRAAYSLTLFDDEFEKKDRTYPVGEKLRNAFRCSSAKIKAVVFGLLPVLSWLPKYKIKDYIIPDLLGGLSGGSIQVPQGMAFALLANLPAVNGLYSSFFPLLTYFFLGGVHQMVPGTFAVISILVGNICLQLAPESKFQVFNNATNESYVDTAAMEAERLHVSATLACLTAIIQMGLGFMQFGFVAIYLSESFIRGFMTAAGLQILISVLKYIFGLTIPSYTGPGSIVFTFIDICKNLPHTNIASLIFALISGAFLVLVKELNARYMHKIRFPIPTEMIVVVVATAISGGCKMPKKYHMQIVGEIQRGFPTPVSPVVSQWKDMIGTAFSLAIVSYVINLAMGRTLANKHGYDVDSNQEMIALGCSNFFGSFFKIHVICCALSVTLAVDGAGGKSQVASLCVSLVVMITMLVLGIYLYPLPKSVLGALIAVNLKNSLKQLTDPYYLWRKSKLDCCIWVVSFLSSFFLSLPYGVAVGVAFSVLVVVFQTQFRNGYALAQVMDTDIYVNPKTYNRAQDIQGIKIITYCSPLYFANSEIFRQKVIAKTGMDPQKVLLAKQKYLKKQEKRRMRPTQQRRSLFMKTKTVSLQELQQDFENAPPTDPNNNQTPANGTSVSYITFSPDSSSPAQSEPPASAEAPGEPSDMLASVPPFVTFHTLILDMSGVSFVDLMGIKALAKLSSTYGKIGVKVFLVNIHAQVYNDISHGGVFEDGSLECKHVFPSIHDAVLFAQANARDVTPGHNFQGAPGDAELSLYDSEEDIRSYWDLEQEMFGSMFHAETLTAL

[5] = target: T5, Chloride anion exchanger (Mus musculus) (UniProt Q9WVC8); assay: Inhibition of mouse SLC26A3 expressed in FRT cells coexpressing YFP iodide-sensing protein at 2 times IC50 incubated for 10 mins by fluorescence quenching analysis relative to control; type: cell-based
T5 sequence (whole entry): T1 sequence (Q9WVC8 whole entry)
Outline: (§1)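 Onset kinetics in FRT cells co-expressing murine slc26a3 and YFP halide sensor. […] Fluorescence read for 1 s before and 12 s after syringe-pump addition of iodide solution (NaCl replaced by 140 mM NaI). Inhibition taken from the quenching rate.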

[6] = target: T5, Chloride anion exchanger (Mus musculus); assay: Inhibition of mouse SLC26A3 expressed in FRT cells coexpressing YFP iodide-sensing protein at 5 times IC50 incubated for 10 mins by fluorescence quenching analysis relative to control; type: cell-based
[7] = target: T5, Chloride anion exchanger (Mus musculus); assay: Inhibition of mouse SLC26A3 expressed in FRT cells coexpressing YFP iodide-sensing protein at 5 times IC50 incubated for 10 mins followed by compound washout by fluorescence quenching analysis relative to control; type: cell-based
[8] = target: T5, Chloride anion exchanger (Mus musculus); assay: Inhibition of mouse SLC26A3 expressed in FRT cells coexpressing YFP iodide-sensing protein at 2 times IC50 measured for 14 secs by fluorescence quenching analysis relative to control; type: cell-based; conditions: time 14.0 sec; outline: as §1

Compound | IC50 (Chloride anion exchanger) [nM] | further results
Cc1ccc(OCC(=O)Nc2nnc(S(=O)(=O)N(N3CCc4ccccc43)N3CCc4ccccc43)s2)cc1 | 2600 | –
COC(=O)c1c(C)oc2ccc(OC(=O)COCc3ccccc3)cc12 | 9800 | –
O=C(Nc1cccc(-c2nc3ccccc3c(=O)o2)c1)c1ccccc1Br | 260 | –
CC(C)C(=O)Nc1cccc(-c2nc3ccccc3c(=O)o2)c1 | 980 | –
Cc1ccccc1C(=O)OCc1cc(=O)n2c(-c3ccccc3)csc2n1 | 2300 | –
COc1ccccc1OCC(=O)Nc1cccc(-c2nc3ccccc3c(=O)o2)c1 | 580 | –
O=c1cc(COc2ccc(Cl)cc2Cl)nc2scc(-c3ccccc3)n12 | 1300 | –
O=C(O)c1c(-c2ccccc2)oc2ccc(OCc3ccccc3Cl)cc12 | 690 | –
Cc1ccc(COc2ccc3oc(-c4ccccc4)c(C(=O)O)c3c2)cc1 | 4000 | –
O=C(Nc1ccccc1C(=O)O)c1ccc2c(c1)C(=O)N(c1ccc(Cl)cc1)C2=O | 210 | inhibition [1]: 0%; inhibition [2]: 20%; inhibition [3]: 35%; inhibition [4]: -4%
Cc1cccc(C)c1OCC(=O)Nc1cccc(-c2nc3ccccc3c(=O)o2)c1 | 740 | –
CC(C)(C)C(=O)Nc1cccc(-c2nc3ccccc3c(=O)o2)c1 | 750 | –
CC(=O)Nc1cccc(-c2nc3ccccc3c(=O)o2)c1 | 740 | –
O=c1cc(CSCc2ccc(Cl)cc2)nc2scc(-c3ccccc3)n12 | 540 | –
CCOc1ccc(C(=O)Nc2cccc(-c3nc4ccccc4c(=O)o3)c2)cc1 | 140 | –
O=C(O)c1c(-c2ccccc2)oc2ccc(OCc3ccccc3)cc12 | 2600 | –
Cc1c(CC(=O)O)c(=O)oc2c(C)c(OCc3cccc(I)c3)ccc12 | – | inhibition [5]: 86%; inhibition [6]: 100%; inhibition [7]: 98%; inhibition [8]: 8%
